We go through seven compounds from ChEMBL document CHEMBL1629413, “Hirsutalins A-H, eunicellin-based diterpenoids from the soft coral Cladiella hirsuta” (J Nat Prod, 2010).

Experiment [1] can be described thus: Cytotoxicity against human Hep3B cells by MTT assay. It is filed as functional, cell-based, Hep 3B2. The gist of the method:
(§1)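 Tumor cell lines from ATCC. Viability measured by MTT colorimetric method in duplicate, with doxorubicin as positive control. Read-out reported as IC50.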

The test system of another experiment is A549. The experiment in a line: Cytotoxicity against human A549 cells by MTT assay. It is filed as functional, cell-based. An outline of the steps: as §1
A general note: Tetrazolium dyes change colour on reduction, which living cells bring about.

In a further experiment the test system is Ca9-22. The experiment in a line: Cytotoxicity against human Ca9-22 cells by MTT assay. It is filed as functional, cell-based. The gist of the method:
as §1

The next experiment deals with MDA-MB-231. The experiment in a line: Cytotoxicity against human MDA-MB-231 cells by MTT assay. It is filed as functional, cell-based. The gist of the method: as §1
The next experiment has as its system MCF7. The experiment in a line: Cytotoxicity against human MCF7 cells by MTT assay. It is filed as functional, cell-based. An outline of the steps:
as §1

The subject of a further experiment is HepG2. The experiment in a line: Cytotoxicity against human HepG2 cells by MTT assay. It is filed as functional, cell-based. The gist of the method:
as §1

In experiment [2] the test system is RAW264.7. The experiment in a line: Antiinflammatory activity in mouse RAW264.7 cells assessed as accumulation of LPS-induced iNOS at 10 uM by immunoblot analysis. It is filed as functional. The gist of the method: (§2)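 RAW264.7 macrophages (ATCC) stimulated with LPS, with test compound at 10 μM. iNOS and COX-2 protein levels measured by western blotting. Levels expressed as % of cells treated with LPS alone.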
On the technique in general: A western blot detects proteins with antibodies after separation by electrophoresis.

In experiment [3] the test system is RAW264.7. The experiment in a line: Antiinflammatory activity in mouse RAW264.7 cells assessed as accumulation of LPS-induced COX-2 at 10 uM by immunoblot analysis. It is filed as functional. An outline of the steps: as §2

SMILES strings stand for the structures.

Broadly, the IC50 is the concentration needed to halve the response being measured.

Turning to `CCCC(=O)O[C@]1(C)CC[C@H](O)[C@@](C)(O)C[C@H]2O[C@@H]1[C@H]1[C@@H]2C(C)=CC[C@@H]1C(C)C` [HIRSUTALIN E], the IC50 in experiment [1] came to 14 µM; in the experiment with A549, 34 µM; with Ca9-22, 34 µM; with MDA-MB-231, 41 µM; with MCF7, 35 µM; in the experiment on HepG2, 4.7 µM.

With `C=C1CC[C@H]([C@@H](C)CO)[C@@H]2[C@H]1[C@H]1CC(=C)[C@@H](O)CC[C@@](C)(OC(=O)C(CC)OC(C)=O)[C@@H]2O1` (some centres not stated) [HIRSUTALIN D], the Activity in the experiment with RAW264.7 [2] was 3.3%.

`C=C1CC[C@H]([C@@H](C)COC(C)=O)[C@@H]2[C@H]1[C@H]1C[C@](C)(O)[C@@H](O)CC[C@@](C)(OC(=O)CCC)[C@@H]2O1` [HIRSUTALIN H]: the Activity in the experiment with RAW264.7 [2] is 32.3%.

With `C=C1CC[C@H]([C@@H](C)COC(C)=O)[C@@H]2[C@H]1[C@H]1CC(=C)[C@@H](O)CC(OC(=O)C(CC)OC(=O)CCC)[C@@](C)(O)[C@@H]2O1` (some centres not stated) [HIRSUTALIN B], the Activity came to 6.8% in the experiment with RAW264.7 [2] and 49% in the experiment on RAW264.7 [3].

Turning to `C=C1CC[C@H]([C@@H](C)CO)[C@@H]2[C@H]1[C@H]1CC(=C)[C@@H](O)CC[C@@](C)(OC(=O)C(CC)OC(=O)CCC)[C@@H]2O1` (some centres not stated) [HIRSUTALIN C], the Activity in the experiment on RAW264.7 [2] was 43.6%.

As to `C=C1CC[C@H]([C@@H](C)CO)[C@@H]2[C@H]1C(=O)C[C@@](C)(O)[C@H]1CC[C@@](C)(OC(=O)C(CC)OC(=O)CCC)[C@@H]2O1` (some centres not stated) [HIRSUTALIN F], the IC50 was determined as 29 µM in experiment [1], 32 µM with MCF7 and 29 µM with HepG2.

Consider `C=C1C[C@H]2O[C@H]([C@@H]3[C@@H]([C@@H](C)COC(=O)CCC)CC=C(C)[C@@H]32)[C@](C)(OC(=O)[C@H](O)CC)CC[C@@H]1O` [HIRSUTALIN A], for which the IC50 amounted to 29 µM in experiment [1], 28 µM in the experiment with A549 and 35 µM in the experiment with Ca9-22.
